Assay results: ChEMBL document CHEMBL1123145, “Synthesis of pyrrolizidine alkaloids indicine, intermedine, lycopsamine, and analogues and their N-oxides. Potential antitumor agents” (1985)

What was measured:
Format in all cases: functional, Mus musculus
P388 [1] = test: Survival rate of the animals determined for antitumor activity against P388 Lymphocytic Leukemia system at a dose of 192 mg/kg
P388 [2] = test: Survival rate of the animals determined for antitumor activity against P388 Lymphocytic Leukemia system at a dose of 24 mg/kg
P388 [3] = test: Weight difference observed in survivors treated for antitumor activity against P388 Lymphocytic Leukemia system at a dose of 96 mg/kg
P388 [4] = test: Survival rate of the animals determined for antitumor activity against P388 Lymphocytic Leukemia system at a dose of 48 mg/kg
P388 [5] = test: Weight difference observed in survivors treated for antitumor activity against P388 Lymphocytic Leukemia system at a dose of 24 mg/kg
P388 [6] = test: Weight difference observed in survivors treated for antitumor activity against P388 Lymphocytic Leukemia system at a dose of 48 mg/kg
P388 [7] = test: Survival rate of the animals determined for antitumor activity against P388 Lymphocytic Leukemia system at a dose of 96 mg/kg
P388 [8] = test: Number of Survivors determined for antitumor activity against P388 Lymphocytic Leukemia system on day 5 at a dose of 1600 mg/kg (Group I) (6 out of 6)
P388 [9] = test: Number of Survivors determined for antitumor activity against P388 Lymphocytic Leukemia system on day 5 at a dose of 1600 mg/kg (Group II)(6 out of 6)
P388 [10] = test: Number of Survivors determined for antitumor activity against P388 Lymphocytic Leukemia system on day 5 at a dose of 1600 mg/kg (Group III)(5 out of 6)
P388 [11] = test: Number of Survivors determined for antitumor activity against P388 Lymphocytic Leukemia system on day 5 at a dose of 1600 mg/kg (Group IV)(5 out of 6)
P388 [12] = test: Number of Survivors determined for antitumor activity against P388 Lymphocytic Leukemia system on day 5 at a dose of 200 mg/kg (Group I)(6 out of 6)
P388 [13] = test: Number of Survivors determined for antitumor activity against P388 Lymphocytic Leukemia system on day 5 at a dose of 200 mg/kg (Group II)(6 out of 6)
P388 [14] = test: Number of Survivors determined for antitumor activity against P388 Lymphocytic Leukemia system on day 5 at a dose of 200 mg/kg (Group IV)(6 out of 6)
P388 [15] = test: Survival rate of the animals determined for antitumor activity against P388 Lymphocytic Leukemia system at a dose of 400 mg/kg (Group III)
How it was run: (§1)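 P388 lymphocytic leukemia screen run in separate test groups (I–IV). Each group includes its own indicine N-oxide internal control, listed as the group's first entry. Survival and survivor weight change are read against that control. Material was limited, so some analogues were screened up to about 200 mg/kg maximum.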

P388 [16] = test: Survival rate of the animals determined for antitumor activity against P388 Lymphocytic Leukemia system at a dose of 1600 mg/kg (Group I)
P388 [17] = test: Weight difference observed in survivors treated for antitumor activity against P388 Lymphocytic Leukemia system at a dose of 800 mg/kg (Group I)
P388 [18] = test: Weight difference observed in survivors treated for antitumor activity against P388 Lymphocytic Leukemia system at a dose of 800 mg/kg (Group II)
P388 [19] = test: Weight difference observed in survivors treated for antitumor activity against P388 Lymphocytic Leukemia system at a dose of 800 mg/kg (Group III)
P388 [20] = test: Weight difference observed in survivors treated for antitumor activity against P388 Lymphocytic Leukemia system at a dose of 800 mg/kg (Group IV)
P388 [21] = test: Survival rate of the animals determined for antitumor activity against P388 Lymphocytic Leukemia system at a dose of 1600 mg/kg (Group II)
P388 [22] = test: Survival rate of the animals determined for antitumor activity against P388 Lymphocytic Leukemia system at a dose of 200 mg/kg (Group I)
P388 [23] = test: Survival rate of the animals determined for antitumor activity against P388 Lymphocytic Leukemia system at a dose of 200 mg/kg (Group II); how it was run: as §1
P388 [24] = test: Survival rate of the animals determined for antitumor activity against P388 Lymphocytic Leukemia system at a dose of 200 mg/kg (Group III); how it was run: as §1
P388 [25] = test: Survival rate of the animals determined for antitumor activity against P388 Lymphocytic Leukemia system at a dose of 200 mg/kg (Group IV); how it was run: as §1
P388 [26] = test: Survival rate of the animals determined for antitumor activity against P388 Lymphocytic Leukemia system at a dose of 400 mg/kg (Group I); how it was run: as §1
P388 [27] = test: Survival rate of the animals determined for antitumor activity against P388 Lymphocytic Leukemia system at a dose of 400 mg/kg (Group II); how it was run: as §1
P388 [28] = test: Number of Survivors determined for antitumor activity against P388 Lymphocytic Leukemia system on day 5 at a dose of 400 mg/kg (Group I)(6 out of 6)
P388 [29] = test: Number of Survivors determined for antitumor activity against P388 Lymphocytic Leukemia system on day 5 at a dose of 400 mg/kg (Group II)(6 out of 6)
P388 [30] = test: Number of Survivors determined for antitumor activity against P388 Lymphocytic Leukemia system on day 5 at a dose of 400 mg/kg (Group III)(6 out of 6)
P388 [31] = test: Number of Survivors determined for antitumor activity against P388 Lymphocytic Leukemia system on day 5 at a dose of 400 mg/kg (Group IV)(6 out of 6)
P388 [32] = test: Weight difference observed in survivors treated for antitumor activity against P388 Lymphocytic Leukemia system at a dose of 200 mg/kg (Group I); how it was run: as §1
P388 [33] = test: Weight difference observed in survivors treated for antitumor activity against P388 Lymphocytic Leukemia system at a dose of 200 mg/kg (Group II); how it was run: as §1
P388 [34] = test: Weight difference observed in survivors treated for antitumor activity against P388 Lymphocytic Leukemia system at a dose of 200 mg/kg (Group III); how it was run: as §1
P388 [35] = test: Weight difference observed in survivors treated for antitumor activity against P388 Lymphocytic Leukemia system at a dose of 200 mg/kg (Group IV); how it was run: as §1
P388 [36] = test: Survival rate of the animals determined for antitumor activity against P388 Lymphocytic Leukemia system at a dose of 400 mg/kg (Group IV); how it was run: as §1
P388 [37] = test: Weight difference observed in survivors treated for antitumor activity against P388 Lymphocytic Leukemia system at a dose of 400 mg/kg (Group I); how it was run: as §1
P388 [38] = test: Weight difference observed in survivors treated for antitumor activity against P388 Lymphocytic Leukemia system at a dose of 400 mg/kg (Group II); how it was run: as §1
P388 [39] = test: Weight difference observed in survivors treated for antitumor activity against P388 Lymphocytic Leukemia system at a dose of 400 mg/kg (Group III); how it was run: as §1
P388 [40] = test: Weight difference observed in survivors treated for antitumor activity against P388 Lymphocytic Leukemia system at a dose of 400 mg/kg (Group IV); how it was run: as §1
P388 [41] = test: Weight difference observed in survivors treated for antitumor activity against P388 Lymphocytic Leukemia system at a dose of 1600 mg/kg (Group I); how it was run: as §1
P388 [42] = test: Weight difference observed in survivors treated for antitumor activity against P388 Lymphocytic Leukemia system at a dose of 1600 mg/kg (Group III); how it was run: as §1
P388 [43] = test: Number of Survivors determined for antitumor activity against P388 Lymphocytic Leukemia system on day 5 at a dose of 800 mg/kg (Group I)(6 out of 6)
P388 [44] = test: Number of Survivors determined for antitumor activity against P388 Lymphocytic Leukemia system on day 5 at a dose of 800 mg/kg (Group II)(6 out of 6)
P388 [45] = test: Number of Survivors determined for antitumor activity against P388 Lymphocytic Leukemia system on day 5 at a dose of 800 mg/kg (Group III)(6 out of 6)
P388 [46] = test: Number of Survivors determined for antitumor activity against P388 Lymphocytic Leukemia system on day 5 at a dose of 800 mg/kg (Group IV)(6 out of 6)
P388 [47] = test: Survival rate of the animals determined for antitumor activity against P388 Lymphocytic Leukemia system at a dose of 800 mg/kg (Group I); how it was run: as §1
P388 [48] = test: Survival rate of the animals determined for antitumor activity against P388 Lymphocytic Leukemia system at a dose of 800 mg/kg (Group II); how it was run: as §1
P388 [49] = test: Survival rate of the animals determined for antitumor activity against P388 Lymphocytic Leukemia system at a dose of 800 mg/kg (Group III); how it was run: as §1
P388 [50] = test: Survival rate of the animals determined for antitumor activity against P388 Lymphocytic Leukemia system at a dose of 800 mg/kg (Group IV); how it was run: as §1
P388 [51] = test: Weight difference observed in survivors treated for antitumor activity against P388 Lymphocytic Leukemia system at a dose of 1600 mg/kg (Group II); how it was run: as §1
P388 [52] = test: Weight difference observed in survivors treated for antitumor activity against P388 Lymphocytic Leukemia system at a dose of 1600 mg/kg (Group IV); how it was run: as §1
P388 [53] = test: Number of Survivors determined for antitumor activity against P388 Lymphocytic Leukemia system on day 5 at a dose of 200 mg/kg (Group III)(6 out of 6)

Work on CC(C)C(O)(C(=O)OCC1=CC[N+]2([O-])CC[C@@H](O)C12)C(C)O (stereo in doubt; form 1) yielded a T/C (P388 [1]) of 123%, a T/C (P388 [2]) of 107% and a T-C (P388 [3]) of -0.3. It also gave a T/C (P388 [4]) of 114%, a T-C (P388 [5]) of 0 and a T-C (P388 [6]) of -0.6. For the same compound, the T/C (P388 [7]) was 114%.
For CC(C)[C@](O)(C(=O)OCC1=CC[N+]2([O-])CC[C@@H](O)[C@@H]12)[C@H](C)O (stereo partly drawn) [INDICINE N-OXIDE], the Survivors (P388 [8]) was 6, the Survivors (P388 [9]) was 6 and the Survivors (P388 [10]) was 5. For the same compound, the Survivors (P388 [11]) was 5, the Survivors (P388 [12]) was 6 and the Survivors (P388 [13]) was 6. It also gave a Survivors (P388 [14]) of 6, a T/C (P388 [15]) of 191% and a T/C (P388 [16]) of 142%. The T-C (P388 [17]) was -3.2, the T-C (P388 [18]) was -3.3 and the T-C (P388 [19]) was -4.7. For the same compound, the T-C (P388 [20]) was -2.6, the T/C (P388 [21]) was 117% and the T/C (P388 [22]) was 133%. It also gave a T/C (P388 [23]) of 120%, a T/C (P388 [24]) of 170% and a T/C (P388 [25]) of 140%. For the same compound, the T/C (P388 [26]) was 151%, the T/C (P388 [27]) was 145% and the Survivors (P388 [28]) was 6. For the same compound, the Survivors (P388 [29]) was 6, the Survivors (P388 [30]) was 6 and the Survivors (P388 [31]) was 6. The T-C (P388 [32]) was -1.6, the T-C (P388 [33]) was -0.5 and the T-C (P388 [34]) was -2.9. It also gave a T-C (P388 [35]) of -0.7, a T/C (P388 [36]) of 146% and a T-C (P388 [37]) of -1.6. For the same compound, the T-C (P388 [38]) was -1.9, the T-C (P388 [39]) was -4.3 and the T-C (P388 [40]) was -1.7. The T-C (P388 [41]) was -2.2, the T-C (P388 [42]) was -5.8 and the Survivors (P388 [43]) was 6. The Survivors (P388 [44]) was 6, the Survivors (P388 [45]) was 6 and the Survivors (P388 [46]) was 6. For the same compound, the T/C (P388 [47]) was 160%, the T/C (P388 [48]) was 200% and the T/C (P388 [49]) was 200%. It also gave a T/C (P388 [50]) of 112%, a T-C (P388 [51]) of -3.7 and a T-C (P388 [52]) of -2.9. For the same compound, the Survivors (P388 [53]) was 6.
